Measurements from different studies.
Protocols differ between the studies behind these lines.
Target: TRAF2 and NCK-interacting protein kinase (TNIK, Homo sapiens, UniProt Q9UKE5)

| SMILES | read-out | method | concentration | remaining binding |
| --- | --- | --- | --- | --- |
| c1cnn2ncc(-c3ccnc(N4CCC45COC5)n3)c2c1 | binding | – | 1 µM | 72% |
| CS(=O)(=O)N1CCCC(NC(=O)[C@H](CCC2CCCCC2)NC(=O)c2ccc(CNc3ncnc4c3nnn4-c3ccccc3)cc2)C1 (stereo partly drawn) | binding | competition with immobilised ligand | 1 µM | 45% |
| C[C@@H]1CCN(c2nccc(-c3cnn4ncccc34)n2)C1 | binding | – | 1 µM | 90% |
| CC(C)(O)c1cncc(-c2nc3ccc(F)cc3n2C2CC2)c1 | cell-free assay | competition with immobilised ligand | 1 µM | 100% |
| CC1CCCN1c1nccc(-c2cnn3ncccc23)n1 (stereo not drawn) | binding | – | 1 µM | 95% |
| Nc1ncc2c(n1)-c1c([nH]c3ccc(C#CC4CC4)cc13)CCCC2 | binding | competition with immobilised ligand | 1 µM | 42% |
| CCC(=N\O)/C(C)=C/c1ccc(F)cc1 | cell-free assay | competition with immobilised ligand | 1 µM | 93% |
| COc1cnc(Nc2cccc(S(N)(=O)=O)c2)nc1N1CCN(c2ccccc2)CC1 | binding | competition with immobilised ligand | 1 µM | 75% |
| O=C(Nc1cccnn1)N1CCC(=Cc2cccc(Oc3ccc(C(F)(F)F)cn3)c2)CC1 | cell-free assay | competition with immobilised ligand | 1 µM | 100% |
| C=CC(=O)N1CCC(C(=O)NCC(=O)N2CCN(c3nc(-c4cnc(N)nc4C(F)F)nc(N4CCOCC4)n3)CC2)CC1 | binding | competition with immobilised ligand | 1 µM | 87% |
| O=C(c1ccc(Nc2ncc(Cl)c(-c3ccc(Cl)s3)n2)cc1)N1CCC(N2CCCC2)CC1 | binding | competition with immobilised ligand | 1 µM | 43% |
| C[C@@H](c1cccc(C#N)c1)n1cc(Cl)cc(C(N)=O)c1=N | cell-free assay | competition with immobilised ligand | 1 µM | 56% |
| O=C(NCCCN1CCOCC1)c1ccc(Nc2ncc(Cl)c(-c3ccc(Cl)s3)n2)cc1 | binding | competition with immobilised ligand | 1 µM | 44% |
| COc1ncc2cc3ccccc3nc2c1C#N | cell-free assay | competition with immobilised ligand | 5 µM | 100% |
| N[C@@H]1CCN(c2nccc(-c3cnn4ncccc34)n2)C1 | binding | – | 1 µM | 100% |
| CC(C)CC(=O)N1CCc2nc(-c3ccc(Br)cc3)nc(N(C)Cc3ccccc3)c2C1 | cell-free assay | competition with immobilised ligand | 0.1 µM | 100% |
| COc1ccnn2ncc(-c3ccnc(N(C)C)n3)c12 | binding | – | 1 µM | 63% |
| CCN1CCN(Cc2ccc(C(=O)Nc3ccc(C)c(Oc4ccc5c(c4)CC(=O)N5)c3)cc2C(F)(F)F)CC1 | binding | competition with immobilised ligand | 1 µM | 79% |
| CN(C)c1nccc(-c2cnc3ncccn23)n1 | binding | – | 1 µM | 84% |
| O=C(NCCCN1CCOCC1)c1ccc(Nc2nccc(-c3cc4ccccc4s3)n2)cc1 | binding | competition with immobilised ligand | 1 µM | 69% |
| O=C(NCC1CCOCC1)c1n[nH]cc1NC(=O)c1c(F)cccc1F | binding | competition with immobilised ligand | 1 µM | 84% |
